The source of these data is ChEMBL document CHEMBL2040760, “Synthesis and biological evaluation of novel (-)-Cercosporamide derivatives as potent selective PPARγ modulators” (Eur J Med Chem, 2012).

Assay [1] has as its target T1, Peroxisome proliferator-activated receptor gamma (Homo sapiens) (UniProt P37231).
T1 sequence (whole entry): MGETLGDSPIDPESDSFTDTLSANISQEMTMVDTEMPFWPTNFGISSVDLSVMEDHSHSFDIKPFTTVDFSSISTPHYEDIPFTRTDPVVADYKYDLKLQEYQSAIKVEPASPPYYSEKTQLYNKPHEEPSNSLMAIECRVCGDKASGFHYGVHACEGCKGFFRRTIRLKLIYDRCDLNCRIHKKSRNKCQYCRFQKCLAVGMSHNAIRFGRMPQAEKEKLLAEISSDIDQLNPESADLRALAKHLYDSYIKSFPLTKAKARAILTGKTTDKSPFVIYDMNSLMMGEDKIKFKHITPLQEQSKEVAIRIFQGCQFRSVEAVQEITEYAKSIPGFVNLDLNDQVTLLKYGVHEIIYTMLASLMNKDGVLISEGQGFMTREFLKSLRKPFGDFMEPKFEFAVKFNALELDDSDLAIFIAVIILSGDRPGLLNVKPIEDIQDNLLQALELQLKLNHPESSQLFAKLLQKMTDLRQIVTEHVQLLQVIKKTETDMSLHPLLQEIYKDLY
Nature of the assay: Modulation of full-length human pSG5-fused PPARgamma expressed in MG-63 cells co-expressing pGV-P2-PPRE after 24 hrs by luciferase reporter gene based transactivation assay relative to 5-(4-{[6-(4-hydroxy-3,5-dimethylphenoxy)-1-methyl-1H-benzimidazol- 2-yl]methoxy}benzyl)-1,3-thiazolidine-2,4-dione. It is filed as cell-based. In outline:
(§1)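 MG-63 cells transiently co-transfected (Lipofectamine, 4 h, serum- and antibiotic-free) with pSG5-hPPARγ and pGV-P2-PPRE luciferase reporter, replated at 40,000 cells/well. After 24 h and medium change, exposed to graded compound concentrations for 20 h. Luciferase luminescence read as the output.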

For assay [2], the target named is T2, Peroxisome proliferator-activated receptor gamma (Homo sapiens, UniProt P37231).
T2 sequence (P37231 whole entry): T1 sequence (whole entry)
Nature of the assay: Modulation of full-length human pSG5-fused PPARgamma expressed in MG-63 cells co-expressing pGV-P2-PPRE after 24 hrs by luciferase reporter gene based transactivation assay. It is filed as cell-based. In outline:
as §1

With `COc1cc(O)c2c(c1C(=O)NCc1c(C)ccc3cc(F)ccc13)OC1=CC(O)=C(C(C)=O)C(=O)[C@]12C`, the Emax in assay [1] came out at 28%. The concentration for a half-maximal effect (EC50) in assay [2] came to 27 nM.

Turning to `COc1cc(O)c2c(c1C(=O)NCc1c(C)ccc3cc(Cl)ccc13)OC1=CC(O)=C(C(C)=O)C(=O)[C@]12C`, in assay [1], the Emax is 26%. In assay [2], this compound came in with an EC50 of 56 nM.

On to `COc1cc(O)c2c(c1C(=O)NCc1cccc3ccccc13)OC1=CC(O)=C(C(C)=O)C(=O)[C@]12C`, for which the Emax in assay [1] was 47%. The compound further had an EC50 in assay [2] of 180 nM.

Consider `CCCc1ccc2ccccc2c1CNC(=O)c1c(OC)cc(O)c2c1OC1=CC(O)=C(C(C)=O)C(=O)[C@]12C`, for which the Emax in assay [1] was 37%. In assay [2], this compound had an EC50 of 43 nM.

Compound `CCCCc1ccc2ccccc2c1CNC(=O)c1c(OC)cc(O)c2c1OC1=CC(O)=C(C(C)=O)C(=O)[C@]12C` had an Emax in assay [1] of 22%. This compound also yielded an EC50 in assay [2] of 59 nM.

In assay [1], `COc1cc(O)c2c(c1C(=O)NCc1c(C)ccc3c(F)cccc13)OC1=CC(O)=C(C(C)=O)C(=O)[C@]12C` gave an Emax of 39%. It took 16 nM to reach a half-maximal effect in assay [2] (EC50).

Take `COc1cc(O)c2c(c1C(=O)NCc1c(C)cc(Cl)c3ccccc13)OC1=CC(O)=C(C(C)=O)C(=O)[C@]12C`: the Emax in assay [1] turned out to be 57%. The compound further yielded an EC50 in assay [2] of 22 nM.

In turn, `COc1cc(O)c2c(c1C(=O)NCc1c(C)cc(F)c3ccccc13)OC1=CC(O)=C(C(C)=O)C(=O)[C@]12C` displayed an Emax in assay [1] of 50%. The compound further gave an EC50 in assay [2] of 4.8 nM.
